SMILES strings stand for the structures.

This test concerns the target Sodium-dependent dopamine transporter (Rattus norvegicus, UniProt P23977). In words: Displacement of [3H]WIN-35428 from DAT in Sprague-Dawley rat striatum. A digest of the protocol: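 Male Sprague-Dawley rat striatal membranes (homogenized in ice-cold modified Krebs-HEPES, pH 7.4; washed by centrifugation), 2.5 mg original wet weight per tube, preincubated 5 min with or without test compound. Nonspecific binding defined with 0.1 mM cocaine. Filtration on BSA-presoaked GF/B filters, scintillation counting. Triplicates. IC50 and Hill coefficient reported.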
On the technique in general: Loss of bound radioactivity is the signal in a displacement assay; it reports binding, not function.

Sequence of Sodium-dependent dopamine transporter (P23977 whole entry): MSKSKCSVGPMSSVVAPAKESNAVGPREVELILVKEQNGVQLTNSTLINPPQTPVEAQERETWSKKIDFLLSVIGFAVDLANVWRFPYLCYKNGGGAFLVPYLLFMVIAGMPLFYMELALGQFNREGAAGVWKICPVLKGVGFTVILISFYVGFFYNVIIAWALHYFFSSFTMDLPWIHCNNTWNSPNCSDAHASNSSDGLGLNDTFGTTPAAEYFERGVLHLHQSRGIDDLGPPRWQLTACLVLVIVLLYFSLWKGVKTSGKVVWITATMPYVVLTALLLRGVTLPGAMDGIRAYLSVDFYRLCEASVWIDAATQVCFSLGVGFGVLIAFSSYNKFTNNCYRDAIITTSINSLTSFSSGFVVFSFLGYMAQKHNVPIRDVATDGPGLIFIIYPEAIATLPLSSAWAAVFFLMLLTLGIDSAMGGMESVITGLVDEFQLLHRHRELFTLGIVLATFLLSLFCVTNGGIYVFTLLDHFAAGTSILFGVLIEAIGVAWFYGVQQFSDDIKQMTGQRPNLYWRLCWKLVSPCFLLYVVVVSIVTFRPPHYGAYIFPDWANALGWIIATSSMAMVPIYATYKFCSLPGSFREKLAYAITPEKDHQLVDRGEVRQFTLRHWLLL

For `Fc1ccc(N(CCCN2CCN(Cc3ccccc3)CC2)c2ccc(F)cc2)cc1`, the IC50 (in general, the midpoint of a concentration-inhibition curve) came out at 29.7 nM. The value for `Fc1ccc(N(CCCN2CCN(CCCc3ccc(N=C=S)c(I)c3)CC2)c2ccc(F)cc2)cc1` was 95.5 nM; that for `Fc1ccc(N(CCCN2CCN(CCc3ccc(N=C=S)c(I)c3)CC2)c2ccc(F)cc2)cc1` was 66 nM; that for `Fc1ccc(N(CCCN2CCN(Cc3ccc(N=C=S)cc3)CC2)c2ccc(F)cc2)cc1` was 75.4 nM. Consider `[N-]=[N+]=Nc1ccc(CCN2CCN(CCCN(c3ccc(F)cc3)c3ccc(F)cc3)CC2)cc1I`, for which the IC50 is 163 nM. In the case of `[N-]=[N+]=Nc1ccc(CCCN2CCN(CCCN(c3ccc(F)cc3)c3ccc(F)cc3)CC2)cc1I`, the IC50 came to 282 nM. For the molecule `Fc1ccc(N(CCCN2CCN(CCc3ccc(N=C=S)cc3)CC2)c2ccc(F)cc2)cc1`, the IC50 was determined as 68.3 nM.

`Fc1ccc(N(CCCN2CCN(CCCc3ccccc3)CC2)c2ccc(F)cc2)cc1` came in with an IC50 of 19.5 nM.

Take `[N-]=[N+]=Nc1ccc(CCN2CCN(CCOC(c3ccccc3)c3ccccc3)CC2)cc1I`: the IC50 was determined as 5.61 nM. On to `Fc1ccc(N(CCCN2CCN(CCCc3ccc(N=C=S)cc3)CC2)c2ccc(F)cc2)cc1`, for which the IC50 was determined as 99.8 nM. Next, `[N-]=[N+]=Nc1ccc(CN2CCN(CCCN(c3ccc(F)cc3)c3ccc(F)cc3)CC2)cc1I`: 242 nM.

Values taken from ChEMBL document CHEMBL1149244, “Novel azido and isothiocyanato analogues of [3-(4-phenylalkylpiperazin-1-yl)propyl]bis(4-fluorophenyl)amines as potential irreversible ligands for the dopamine transporter” (J Med Chem, 2004).
